Measurements from ChEMBL document CHEMBL1144026, “Synthesis and anticonvulsant evaluation of N-substituted isoquinoline AMPA receptor antagonists” (2008).
The source made the active and inactive calls. The rule behind the calls is not given here.

Tests used:
Mus musculus [1] = species: Mus musculus; assay: Anticonvulsant activity against audiogenic tonus seizures in DBA/2 mouse after 30 mins; type: functional; details: DBA/2, 0.5 h
Summary of the method: (§1)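 DBA/2 mice aged 22 to 25 days, of either sex, in groups of 10. Dosed ip (0.1 mL/10 g) as a fresh solution in 50% DMSO/50% saline, or given vehicle. After 30 min, 60 s habituation under a dome, then 12–16 kHz, 109 dB sound for 60 s or until tonic extension. Seizure phase incidence and latency were scored. ED50 (≥32 animals, 95% confidence limits) by Litchfield–Wilcoxon.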

Mus musculus [2] = species: Mus musculus; assay: Anticonvulsant activity against audiogenic clonus seizures in DBA/2 mouse after 30 mins; type: functional; details: DBA/2, 0.5 h; summary of the method: as §1
[3] = (§2) Reduction in AMPA-mediated current in CA1 pyramidal neurons of Wistar rat at 50 uM after 5 mins by patch clamp technique; type: functional, Pyramidal neuron; set-up: scale not given: the % may be the effect or the level left
Summary of the method: (§3)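 Whole-cell patch clamp of single CA1 pyramidal neurons; pipette 1.5–3 MΩ, K-gluconate-based intracellular solution. (S)-AMPA 5 μM pulsed for 5 s by fast solution changer; test agent bath-perfused 5 min. Peak amplitude minus baseline and current duration from ≥3 consecutive responses per neuron, control vs drug; unpaired t test per neuron, Wilcoxon matched pairs across neurons.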

Pyramidal neuron = assay: as §2; type: functional; summary of the method: as §3

Structure (SMILES) | ED50 (Mus musculus [1]) | ED50 (Mus musculus [2]) | Activity [3] | Activity (Pyramidal neuron)
COc1cc2c(cc1OC)C(c1ccc(F)cc1)N(C(=O)C(=O)N1CCOCC1)CC2 (stereo unspecified) | 90.2 µmol/kg | > 100 µmol/kg | – | –
COc1cc2c(cc1OC)C(c1ccccc1)N(C(=O)C(=O)N1CCCCC1)CC2 (stereo unspecified) | 55.3 µmol/kg | 98.1 µmol/kg | – | –
COc1cc2c(cc1OC)C(c1ccc(Cl)cc1)N(C(=O)C(=O)N1CCCCC1)CC2 (stereo unspecified) | 65.3 µmol/kg | 88.4 µmol/kg | – | –
COc1cc2c(cc1OC)C(c1ccccc1)N(C(=O)C(=O)N1CCOCC1)CC2 (stereo unspecified) | 72.1 µmol/kg | > 100 µmol/kg | – | –
COc1cc2c(cc1OC)C(c1ccccc1)N(C(=O)C(=O)N1CCCC1)CC2 (stereo unspecified) | 54.6 µmol/kg | > 100 µmol/kg | – | –
COc1cc2c(cc1OC)C(c1ccc(Br)cc1)N(C(=O)C(=O)N1CCOCC1)CC2 (stereo unspecified) | > 100 µmol/kg | > 100 µmol/kg | – | –
CCN(CC)C(=O)C(=O)N1CCc2cc(OC)c(OC)cc2C1c1ccccc1 (stereo unspecified) | 53.3 µmol/kg | 65.1 µmol/kg | – | –
COc1cc2c(cc1OC)C(c1ccc(Br)cc1)N(C(=O)C(=O)N1CCCCC1)CC2 (stereo unspecified) | 41.6 µmol/kg | 60.5 µmol/kg | – | –
COc1cc2c(cc1OC)C(c1ccc(F)cc1)N(C(=O)C(=O)N1CCCCC1)CC2 (stereo unspecified) | 38.7 µmol/kg | 44.6 µmol/kg | 60% | –
COc1cc2c(cc1OC)C(c1ccc(Br)cc1)N(C(=O)CN1CCCCC1)CC2 (stereo unspecified) | 8.17 µmol/kg | 12.7 µmol/kg | – | –
COc1cc2c(cc1OC)C(c1ccc(Cl)cc1)N(C(=O)C(=O)N1CCCC1)CC2 (stereo unspecified) | 37.2 µmol/kg | 58.1 µmol/kg | – | –
COc1cc2c(cc1OC)C(c1ccc(Br)cc1)N(C(=O)C(=O)N1CCCC1)CC2 (stereo unspecified) | 45.4 µmol/kg | 89.2 µmol/kg | – | –
COc1cc2c(cc1OC)C(c1ccc(Cl)cc1)N(C(=O)C(=O)N1CCOCC1)CC2 (stereo unspecified) | 46.9 µmol/kg | 91 µmol/kg | – | –
CCN(CC)C(=O)C(=O)N1CCc2cc(OC)c(OC)cc2C1c1ccc(F)cc1 (stereo unspecified) | > 100 µmol/kg | > 100 µmol/kg | – | –
CC1=NN=C(c2ccc(N)cc2)c2cc3c(cc2C1)OCO3 | – | – | – | Active
CCN(CC)C(=O)C(=O)N1CCc2cc(OC)c(OC)cc2C1c1ccc(Br)cc1 (stereo unspecified) | > 100 µmol/kg | > 100 µmol/kg | – | –
CCN(CC)C(=O)C(=O)N1CCc2cc(OC)c(OC)cc2C1c1ccc(Cl)cc1 (stereo unspecified) | 67.7 µmol/kg | 75.9 µmol/kg | – | –
COc1cc2c(cc1OC)C(c1ccc(F)cc1)N(C(=O)C(=O)N1CCCC1)CC2 (stereo unspecified) | 73 µmol/kg | > 100 µmol/kg | – | –
